From the M2OR odorant receptor database

Tests used:
Settings in all cases: stereoisomer not certain
[1] = biological target: T1, UniProt Q8VG27
T1 sequence (whole entry): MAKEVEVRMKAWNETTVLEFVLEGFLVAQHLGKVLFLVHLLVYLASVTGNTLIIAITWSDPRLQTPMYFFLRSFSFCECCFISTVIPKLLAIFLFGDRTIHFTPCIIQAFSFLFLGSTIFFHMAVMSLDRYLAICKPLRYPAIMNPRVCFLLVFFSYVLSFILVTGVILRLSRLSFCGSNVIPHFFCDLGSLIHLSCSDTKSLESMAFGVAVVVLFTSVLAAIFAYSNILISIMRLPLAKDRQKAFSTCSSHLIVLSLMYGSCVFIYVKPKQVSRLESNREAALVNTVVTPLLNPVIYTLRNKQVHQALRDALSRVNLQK
Method in brief: (§1)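 Whether a receptor–molecule pair is responsive (active) rests on the original authors' judgment that its measured signal was statistically different from baseline. Pairs without that judgment are non-responsive (inactive). Sources used varied assay methods, commonly transient luciferase assays in mammalian cell lines.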

[2] = biological target: T2, UniProt Q8VG49
T2 sequence (whole entry): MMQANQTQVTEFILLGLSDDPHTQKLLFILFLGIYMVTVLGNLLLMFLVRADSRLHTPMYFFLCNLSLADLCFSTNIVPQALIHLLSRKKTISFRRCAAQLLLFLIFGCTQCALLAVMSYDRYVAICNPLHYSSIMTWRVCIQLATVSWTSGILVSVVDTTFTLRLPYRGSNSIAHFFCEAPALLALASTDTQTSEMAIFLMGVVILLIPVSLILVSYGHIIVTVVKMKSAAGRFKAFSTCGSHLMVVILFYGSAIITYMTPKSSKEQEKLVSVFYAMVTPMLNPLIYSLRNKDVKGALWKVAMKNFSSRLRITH
Method in brief: as §1

[3] = biological target: T3, UniProt Q8VG53
T3 sequence (whole entry): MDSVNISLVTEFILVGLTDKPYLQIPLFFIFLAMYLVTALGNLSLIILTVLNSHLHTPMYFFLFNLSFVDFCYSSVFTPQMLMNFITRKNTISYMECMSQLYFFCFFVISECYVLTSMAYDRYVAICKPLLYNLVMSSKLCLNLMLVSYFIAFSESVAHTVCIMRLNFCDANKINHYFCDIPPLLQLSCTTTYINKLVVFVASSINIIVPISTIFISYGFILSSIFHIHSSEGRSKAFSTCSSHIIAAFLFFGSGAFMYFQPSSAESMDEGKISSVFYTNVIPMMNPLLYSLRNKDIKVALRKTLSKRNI
Method in brief: as §1

[4] = biological target: T4, UniProt Q8VG64
T4 sequence (whole entry): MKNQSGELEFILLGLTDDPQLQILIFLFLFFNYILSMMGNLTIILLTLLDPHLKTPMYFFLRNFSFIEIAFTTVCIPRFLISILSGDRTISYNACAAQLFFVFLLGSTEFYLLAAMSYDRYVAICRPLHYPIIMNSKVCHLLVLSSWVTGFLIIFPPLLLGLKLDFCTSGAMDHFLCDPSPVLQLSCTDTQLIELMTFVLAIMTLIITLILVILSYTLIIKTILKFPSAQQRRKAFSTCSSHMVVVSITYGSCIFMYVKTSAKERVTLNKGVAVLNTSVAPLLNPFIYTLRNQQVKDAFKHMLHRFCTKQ
Method in brief: as §1

[5] = biological target: T5, UniProt Q8VG77
T5 sequence (whole entry): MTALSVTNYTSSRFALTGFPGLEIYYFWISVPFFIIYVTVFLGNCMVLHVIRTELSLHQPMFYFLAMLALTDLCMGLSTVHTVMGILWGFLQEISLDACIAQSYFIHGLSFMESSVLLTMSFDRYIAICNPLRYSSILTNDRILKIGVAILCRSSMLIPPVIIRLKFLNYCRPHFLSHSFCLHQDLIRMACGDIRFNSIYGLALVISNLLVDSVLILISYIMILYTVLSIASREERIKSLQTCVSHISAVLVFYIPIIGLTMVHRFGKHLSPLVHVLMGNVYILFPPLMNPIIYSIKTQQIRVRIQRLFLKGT
Method in brief: as §1

[6] = biological target: T6, UniProt Q8VG96
T6 sequence (whole entry): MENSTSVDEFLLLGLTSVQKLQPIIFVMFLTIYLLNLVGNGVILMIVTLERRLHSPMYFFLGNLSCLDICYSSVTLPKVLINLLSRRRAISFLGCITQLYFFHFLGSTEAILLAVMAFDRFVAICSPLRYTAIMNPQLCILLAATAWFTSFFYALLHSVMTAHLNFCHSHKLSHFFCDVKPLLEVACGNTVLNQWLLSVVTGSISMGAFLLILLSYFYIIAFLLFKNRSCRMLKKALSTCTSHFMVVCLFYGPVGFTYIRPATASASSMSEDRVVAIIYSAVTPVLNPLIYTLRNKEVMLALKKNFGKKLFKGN
Method in brief: as §1

[7] = biological target: T7, UniProt Q8VGB9
T7 sequence (whole entry): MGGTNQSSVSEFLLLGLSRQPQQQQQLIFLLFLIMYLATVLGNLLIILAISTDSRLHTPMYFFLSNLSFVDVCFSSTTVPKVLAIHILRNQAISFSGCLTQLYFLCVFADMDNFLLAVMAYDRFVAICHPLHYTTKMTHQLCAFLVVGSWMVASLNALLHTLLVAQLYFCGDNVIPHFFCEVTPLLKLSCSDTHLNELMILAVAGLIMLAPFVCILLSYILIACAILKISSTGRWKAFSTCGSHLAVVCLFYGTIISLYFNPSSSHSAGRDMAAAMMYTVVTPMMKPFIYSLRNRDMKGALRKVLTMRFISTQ
Method in brief: as §1

[8] = biological target: UniProt Q8VG28
Method in brief: as §1
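Note: active if original authors judged signal statistically different from baseline.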

Chain of UniProt Q8VG28 (Q8VG28 as listed by the source): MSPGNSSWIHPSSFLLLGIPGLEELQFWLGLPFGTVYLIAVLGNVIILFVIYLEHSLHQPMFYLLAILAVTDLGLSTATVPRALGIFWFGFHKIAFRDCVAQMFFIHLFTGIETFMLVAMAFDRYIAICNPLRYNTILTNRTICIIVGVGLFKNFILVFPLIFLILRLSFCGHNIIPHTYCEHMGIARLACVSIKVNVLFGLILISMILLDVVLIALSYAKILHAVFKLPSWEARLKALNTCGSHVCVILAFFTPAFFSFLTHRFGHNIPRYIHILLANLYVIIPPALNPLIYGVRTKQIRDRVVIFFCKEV

| Compound | odorant receptor agonist call [1] | odorant receptor agonist call [2] | odorant receptor agonist call [3] | odorant receptor agonist call [4] | odorant receptor agonist call [5] | odorant receptor agonist call [6] | odorant receptor agonist call [7] | odorant receptor agonist call [8] |
| --- | --- | --- | --- | --- | --- | --- | --- | --- |
| CC(=O)OCc1ccccc1 | inactive | inactive | inactive | inactive | inactive | inactive | inactive |  |
| CCCCCCO | inactive | inactive | inactive | inactive | inactive | inactive | active | inactive |
| O=C([O-])CCCCCCC(=O)[O-].[H+].[H+] | inactive |  | inactive | inactive |  |  | inactive | inactive |
| CCCCCOC(=O)CCCCC | inactive | inactive | inactive | inactive | inactive | inactive | inactive |  |
| O=C(c1ccccc1)c1ccccc1 | inactive | inactive | inactive | inactive | inactive | inactive | inactive |  |
| O=C([O-])CCCCCCCC(=O)[O-].[H+].[H+] | inactive |  | inactive | inactive |  |  | inactive | inactive |
| CCCCCC=O | inactive | inactive | inactive | inactive | active | inactive | inactive |  |
| CCCCCCCO | inactive | inactive | inactive | inactive | inactive | inactive | inactive | inactive |
| CCCCC=O | inactive |  | inactive | inactive |  |  | inactive | inactive |
| O=C1Cc2ccccc2O1 | inactive | inactive | inactive | inactive | inactive | inactive | inactive |  |
| CCC(=O)O | inactive | inactive | inactive | inactive | inactive | inactive | inactive |  |
| C=C(C)C1CCC(C)C(=O)C1 (stereo unspecified) | inactive | inactive | inactive | inactive | inactive | inactive | inactive |  |
| CC12CCC(CC1=O)C2(C)C (stereo unspecified) | inactive | inactive | inactive | inactive | inactive | inactive | inactive |  |
| CCCCOC=O | inactive | inactive | inactive | inactive | inactive | inactive | inactive |  |
| O=C(O)CCCCCBr | inactive |  | inactive | inactive |  |  | inactive | inactive |
| CCCCC(C)=O | inactive | inactive | inactive | inactive | inactive | inactive | active |  |
| CC(C)=CCCC(C)=CCO | inactive | inactive | inactive | inactive | inactive | inactive | inactive |  |
| CCCCCC1=C(C)CCC1=O | inactive | inactive | inactive | inactive | inactive | inactive | inactive |  |
| CCCCCCCC(C)=O | inactive | inactive | inactive | inactive | inactive | inactive | inactive |  |

| Compound | odorant receptor agonist call [1] | odorant receptor agonist call [2] | odorant receptor agonist call [3] | odorant receptor agonist call [4] | odorant receptor agonist call [5] | odorant receptor agonist call [6] | odorant receptor agonist call [7] | odorant receptor agonist call [8] |
| --- | --- | --- | --- | --- | --- | --- | --- | --- |
| CCCCCCCCCO | inactive | inactive | inactive | inactive | inactive | inactive | inactive | inactive |
| CCCCCCCCC(=O)O | inactive | active | inactive | inactive | inactive | inactive | inactive |  |
| c1ccccc1 | inactive | inactive | inactive | inactive | inactive | inactive | inactive |  |
| CCCCC(=O)CC | inactive | inactive | inactive | inactive | inactive | inactive | inactive |  |
| CCOC(=O)C(C)C | inactive | inactive | inactive | inactive | inactive | inactive | inactive |  |
| CCCCCCCCCC(=O)[O-].[H+] | active | active | inactive | inactive | inactive | inactive | inactive | active |
| CCCCCCCCCS | inactive | active | inactive | inactive | inactive | inactive | inactive |  |
| CC(C)=CCCC(C)CCO (stereo unspecified) | inactive | inactive | inactive | inactive | inactive | inactive | inactive |  |
| CCCCCCCCCCO | inactive | inactive | inactive | inactive | inactive | inactive | inactive |  |
| C=CCOC(=O)CCCCCC | inactive | inactive | inactive | inactive | inactive | inactive | inactive |  |
| CCCCCCC(C)=O | inactive | inactive | inactive | inactive | inactive | inactive | inactive |  |
| CC(=O)OCC=C(C)C | inactive | inactive | inactive | inactive | inactive | inactive | inactive |  |
| CCCCC(=O)O | inactive | inactive | inactive | inactive | inactive | inactive | inactive | inactive |
| CCCCCCCCO | inactive | inactive | inactive | inactive | inactive | inactive | inactive | inactive |
| CCCCCCOC(C)=O | inactive | inactive | inactive | inactive | inactive | inactive | inactive |  |
| C=CC(=C)CCC=C(C)C | inactive |  | inactive | inactive |  |  | inactive |  |
| CCC(=O)C(=O)CC | inactive | inactive | inactive | inactive | inactive | inactive | active |  |
| CCCCCCC(=O)OCCCC | inactive |  | inactive | inactive |  |  | inactive |  |
